In general, MIC refers to the least concentration at which growth counts as inhibited. A high value points to a need for much substance.

The subject of experiment [1] is Nakaseomyces glabratus. The experiment is described as follows: Antifungal activity against Candida glabrata isolate 4198 after 48 hrs by broth microdilution method. The class given is functional. Put shortly: (§1)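 CLSI broth microdilution with final drug concentrations […], incubated at 35°C and read spectrophotometrically at 490 nm at 24 and 48 h. MIC is the first concentration giving 50% turbidity reduction versus control, or 90% for amphotericin B. Run in quintuplicate.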
A general note: Dilution methods test growth across graded concentrations, often in twofold steps.

Experiment [2] relates to Nakaseomyces glabratus. The experiment is described as follows: Antifungal activity against Candida glabrata isolate 4205 after 48 hrs by broth microdilution method. The class given is functional. The following applies: isolate 4205, 48 h. The essentials:
as §1

In experiment [3] the test system is Candida parapsilosis. The experiment is described as follows: Antifungal activity against Candida parapsilosis ATCC 22019 after 48 hrs by broth microdilution method. In kind it is functional. The following applies: Lodderomyces parapsilosis, ATCC 22019, 48 h. Put shortly:
as §1

The subject of experiment [4] is Nakaseomyces glabratus. The experiment is described as follows: Antifungal activity against Candida glabrata isolate 4293 after 48 hrs by broth microdilution method. The class given is functional. The essentials:
as §1

For experiment [5], the system named is Nakaseomyces glabratus. The experiment is described as follows: Antifungal activity against Candida glabrata isolate 4370 after 48 hrs by broth microdilution method. In kind it is functional. The essentials: as §1
Experiment [6] relates to Nakaseomyces glabratus. The experiment is described as follows: Antifungal activity against Candida glabrata isolate 4293 after 24 hrs by broth microdilution method. The class given is functional. Put shortly: (§2)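 CLSI broth microdilution, final drug concentrations 0.0078–8 µg/ml. Incubated at 35°C and read at 24 and 48 h by OD490. MIC is the first concentration giving 50% (azole, echinocandin) or 90% (polyene) less turbidity than the drug-free control. Quintuplicate.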

The test system of experiment [7] is Nakaseomyces glabratus. The experiment is described as follows: Antifungal activity against 2.44 x 10^8 CFU Candida glabrata isolate 4293 infected in CD1 mouse assessed as inhibition of regrowth in fungal burden in kidney at 1 mg/kg/day, ip administered from day 1 to day 2 post viral challenge measured on day 7 postinfection. In kind it is functional, organism-based. The essentials:
(§3)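 Male CD1 mice (25 g) made neutropenic with cyclophosphamide 200 mg/kg/day ip on days −4, +1 and +4 postinfection. Infected iv with C. glabrata 4293 in 0.2 ml. Treatment began 24 h postchallenge, with 1 mg/kg/day ip in 0.2 ml. Sacrifice on day 3 or day 7. Kidney pairs homogenized; diluted and undiluted aliquots plated on Sabouraud dextrose agar for CFU. Medians reported; 7–8 mice per group.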

Experiment [8] has as its system Nakaseomyces glabratus. The experiment is described as follows: Antifungal activity against 1.04 x 10^8 CFU Candida glabrata isolate 4293 infected in CD1 mouse assessed as inhibition of regrowth in fungal burden in kidney at 1 mg/kg/day, ip administered from day 1 to day 2 post viral challenge measured on day 7 postinfection. In kind it is functional, organism-based. Put shortly:
as §3

Experiment [9] deals with Nakaseomyces glabratus. The experiment is described as follows: Antifungal activity against 2.44 x 10^8 CFU Candida glabrata isolate 4293 infected in CD1 mouse assessed as reduction in […] per kidney pair at 1 mg/kg/day, ip administered from day 1 to day 2 followed by PEG-200 infusion from day 3 to day 6 […] measured on day 7 postinfection relative to control. The class given is functional, organism-based. The essentials: as §3

In experiment [10] the test system is Nakaseomyces glabratus. The experiment in a line: Antifungal activity against 1.04 x 10^8 CFU Candida glabrata isolate 4293 infected in CD1 mouse assessed as reduction in viral count per kidney pair at 1 mg/kg/day, ip administered from day 1 to day 2 followed by PEG-200 infusion from day 3 to day 6 post viral challenge measured on day 7 postinfection relative to control. The class given is functional, organism-based. Put shortly: as §3

Experiment [11] concerns Nakaseomyces glabratus. The experiment is described as follows: Antifungal activity against 2.44 x 10^8 CFU Candida glabrata isolate 4293 infected in CD1 mouse assessed as inhibition of regrowth in fungal burden in kidney at 1 mg/kg/day, ip administered from day 1 to day 2 post viral challenge measured on day 3 postinfection. The class given is functional, organism-based. The essentials:
as §3

For experiment [12], the system named is Nakaseomyces glabratus. The experiment in a line: Antifungal activity against 1.04 x 10^8 CFU Candida glabrata isolate 4293 infected in CD1 mouse assessed as reduction in fungal burden per kidney pair at 1 mg/kg/day, ip administered from day 1 to day 2 post viral challenge measured on day 3 postinfection. In kind it is functional, organism-based. Put shortly:
as §3

Experiment [13] relates to Nakaseomyces glabratus. The experiment in a line: Antifungal activity against Candida glabrata isolate 4198 after 24 hrs by broth microdilution method. In kind it is functional. The essentials:
as §1

The subject of experiment [14] is Nakaseomyces glabratus. The experiment in a line: Antifungal activity against 2.44 x 10^8 CFU Candida glabrata isolate 4293 infected in CD1 mouse assessed as reduction in fungal burden per kidney pair at 1 mg/kg/day, ip administered from day 1 to day 2 post viral challenge measured on day 3 postinfection. The class given is functional, organism-based. The essentials:
as §3

The subject of experiment [15] is Nakaseomyces glabratus. The experiment is described as follows: Antifungal activity against 1.04 x 10^8 CFU Candida glabrata isolate 4293 infected in CD1 mouse assessed as inhibition of regrowth in fungal burden in kidney at 1 mg/kg/day, ip administered from day 1 to day 2 post viral challenge measured on day 3 postinfection. The class given is functional, organism-based. Put shortly:
as §3

In experiment [16] the test system is Nakaseomyces glabratus. The experiment in a line: Antifungal activity against Candida glabrata isolate 4205 after 24 hrs by broth microdilution method. In kind it is functional. The following applies: isolate 4205, 24 h. Put shortly: as §1
Experiment [17] concerns Nakaseomyces glabratus. The experiment is described as follows: Antifungal activity against Candida glabrata isolate 4370 after 24 hrs by broth microdilution method. The class given is functional. The essentials:
as §1

For experiment [18], the system named is Candida parapsilosis. The experiment is described as follows: Antifungal activity against Candida parapsilosis ATCC 22019 after 24 hrs by broth microdilution method. In kind it is functional. Particulars: Lodderomyces parapsilosis, ATCC 22019, 24 h. The essentials: as §2

Molecules are shown by their SMILES. In brackets after ≈: the same amount, converted by molar mass. Activity calls are given as the source filed them. No cut-off for these calls is given here.

`OC(Cn1cncn1)(Cn1cncn1)c1ccc(F)cc1F` [FLUCONAZOLE]: the MIC in the experiment on Nakaseomyces glabratus [1] was over 64 µg/mL; with Nakaseomyces glabratus [2], 1 µg/mL (≈ 3.27 µM); against Candida parapsilosis [3] it was 4 µg/mL (≈ 13.1 µM); with Nakaseomyces glabratus [4] it was 32 µg/mL (≈ 104 µM); with Nakaseomyces glabratus [5], 16 µg/mL (≈ 52.2 µM).

On to `CC[C@H](C)C[C@H](C)CCCCCCCCC(=O)N[C@H]1C[C@@H](O)[C@@H](NCCN)NC(=O)[C@@H]2[C@@H](O)CCN2C(=O)[C@H]([C@H](O)CCN)NC(=O)[C@H]([C@H](O)[C@@H](O)c2ccc(O)cc2)NC(=O)[C@@H]2C[C@@H](O)CN2C(=O)[C@H]([C@@H](C)O)NC1=O` [CASPOFUNGIN], for which the MIC in the experiment with Nakaseomyces glabratus [6] was at most 0.03 µg/mL; in the experiment with Nakaseomyces glabratus [13] it was 0.25 µg/mL (≈ 0.229 µM); in the experiment with Nakaseomyces glabratus [16], 0.25 µg/mL (≈ 0.229 µM); against Nakaseomyces glabratus [17], 0.125 µg/mL (≈ 0.114 µM); with Candida parapsilosis [18], 0.25 µg/mL (≈ 0.229 µM). Further, the outcome in the experiment with Nakaseomyces glabratus [7], with Nakaseomyces glabratus [8], with Nakaseomyces glabratus [9], with Nakaseomyces glabratus [10], in the experiment on Nakaseomyces glabratus [11] and in the experiment on Nakaseomyces glabratus [15] was Active. In addition, the result with Nakaseomyces glabratus [12] and in the experiment on Nakaseomyces glabratus [14] was inactive.

(Values after ChEMBL document CHEMBL1151473, “Posaconazole activity against Candida glabrata after exposure to caspofungin or amphotericin B” (2008).)
